# The source made the active and inactive calls. Cut-off read from the data, not from the text of the source, unless noted: active = inhibition above about 30%; inactive = the rest.
# Legend:
# [1] = Her2 expression decrease, cell viability multiplex – SKBR3 breast tumor cells, AlphaScreen, ATP viability, primary screen (AID 461;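 active = Her2 level under about 52% in both replicate screens, with viability over 70% of control, limit read from the data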;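 for Her2 level: lower value means less Her2 protein in the cells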;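 for viability: percent of carrier control wells set as 100% viability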); conditions: SKBR3 Her2 protein level, 18-24 h, measured here: SKBR3 viability, ATP luminescence, at 10 µM
# [2] = target: Receptor tyrosine-protein kinase erbB-2 (Homo sapiens) (UniProt P04626); assay: as above; conditions: 18-24 h, at 10 µM, stronger effect = lower value
# Receptor tyrosine-protein kinase erbB-2 (Homo sapiens), sequence (P04626 whole entry, looked up): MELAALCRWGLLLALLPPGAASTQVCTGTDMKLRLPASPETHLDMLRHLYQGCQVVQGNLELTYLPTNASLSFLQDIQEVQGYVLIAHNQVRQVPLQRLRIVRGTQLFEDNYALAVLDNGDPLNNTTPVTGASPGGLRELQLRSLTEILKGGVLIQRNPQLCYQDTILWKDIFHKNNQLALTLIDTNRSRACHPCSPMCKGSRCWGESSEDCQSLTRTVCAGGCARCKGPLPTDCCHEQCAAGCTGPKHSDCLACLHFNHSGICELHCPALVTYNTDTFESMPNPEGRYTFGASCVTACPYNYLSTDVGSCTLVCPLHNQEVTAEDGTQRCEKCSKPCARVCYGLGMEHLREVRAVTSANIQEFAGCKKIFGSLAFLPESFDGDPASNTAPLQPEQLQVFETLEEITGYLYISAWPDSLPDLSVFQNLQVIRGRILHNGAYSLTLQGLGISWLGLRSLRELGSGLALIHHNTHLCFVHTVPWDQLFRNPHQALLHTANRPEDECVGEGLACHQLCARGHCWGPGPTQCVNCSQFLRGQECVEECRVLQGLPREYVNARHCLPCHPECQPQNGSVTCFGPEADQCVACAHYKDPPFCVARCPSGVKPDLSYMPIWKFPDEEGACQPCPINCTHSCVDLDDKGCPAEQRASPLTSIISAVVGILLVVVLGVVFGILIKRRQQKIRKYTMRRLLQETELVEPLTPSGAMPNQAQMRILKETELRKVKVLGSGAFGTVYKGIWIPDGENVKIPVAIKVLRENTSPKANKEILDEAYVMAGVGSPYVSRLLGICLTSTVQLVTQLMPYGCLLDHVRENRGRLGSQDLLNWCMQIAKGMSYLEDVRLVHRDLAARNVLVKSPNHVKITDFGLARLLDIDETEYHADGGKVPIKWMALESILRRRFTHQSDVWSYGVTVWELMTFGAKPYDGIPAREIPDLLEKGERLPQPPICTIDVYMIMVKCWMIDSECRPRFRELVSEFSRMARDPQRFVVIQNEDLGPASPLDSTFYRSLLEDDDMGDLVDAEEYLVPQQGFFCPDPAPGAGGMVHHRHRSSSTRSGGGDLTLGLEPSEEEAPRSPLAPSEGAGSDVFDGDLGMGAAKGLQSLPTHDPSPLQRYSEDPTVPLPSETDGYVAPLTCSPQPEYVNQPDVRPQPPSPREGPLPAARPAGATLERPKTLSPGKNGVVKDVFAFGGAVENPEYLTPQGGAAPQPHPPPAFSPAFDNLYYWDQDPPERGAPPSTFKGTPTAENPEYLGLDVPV
# [3] = reduced viability of SK-BR-3 breast cancer cells – cell-based, 24 h, human, pilot screen (AID 572;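 active = viability at or below 10% of carrier control in both of two separate runs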;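 note: compound exposure lasted between 18 and 24 h rather than exactly 24 h; 100% = carrier-treated control wells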); conditions: SK-BR-3 viability, CellTiter-Glo luminescence, at 10 µM, stronger effect = lower value
# [4] = HUVEC growth inhibition – cell-based, human, primary screen (AID 575;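 active = viability at or below 30% in both replicate assays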;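 note: 100% = median of untreated cell wells with 0.1% DMSO on each plate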); conditions: HUVEC proliferation, CellTiter-Glo luminescence, 72 h; at 10 µM; stronger effect = lower value
# Outline: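 System – primary HUVEC, no more than 12 passages · Medium – Low-serum (2% FBS) EBM, supplemented · Times – 72 h exposure, 37 °C, 5% CO2, 30 min RT equilibration · Measured by – luminescent ATP assay · Read-out – % viability relative to median vehicle-well signal on each plate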
# [5] = H69AR cell proliferation blockers – human, duplicate replicates, primary screen (AID 580;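 active = viability at or under a set limit in both replicates, limit being median viability minus 3 SD, cut at about 48% in these data, passing the limit was not always enough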;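 note: 100% = mean luminescence of untreated wells and 0% = no signal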); conditions: H69AR lung tumor cells viability, ATP luminescence, 72 h; at 10 µM; stronger effect = lower value
# [6] = MRP1 drug-resistance reversers in H69AR cells – cell-based, doxorubicin co-treatment, pilot screen (AID 601;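 active = viability loss from added drug above about 55%, and viability with drug at most 40%, in both replicates, limit read from the data, passing the limit was not always enough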); conditions: CellTiter-Glo, 72 h, at 10 µM; for differential viability (reversal): stronger effect = higher value
# [7] = yeast transport mutant growth inhibition pilot in 384-well plates, post-Golgi transport modulator project (AID 636; in the data active = inhibition above about 31%); conditions: absorbance 615 nm, about 18 h, stronger effect = higher value
# [8] = growth suppression of yeast trafficking mutant, preliminary HTS, modulators of trafficking downstream of Golgi apparatus project, 1536-format plate, OD 615 nm (AID 637); conditions: yeast transport mutant growth, absorbance 615 nm, 18 h; stronger effect = higher value
# [9] = H69AR cells + 2 uM doxorubicin, measured here: viability with 2 uM doxorubicin, stronger effect = lower value
# [10] = H69AR cells, compound alone cytotoxicity
Structure (SMILES),viability [1],Her2 level [2],viability [3],viability [4],viability [5],differential viability (reversal) ([6]; H69AR cells + 2 uM doxorubicin),"viability [6, 9]","viability [6, 10]",inhibition [7],inhibition [8]
COc1ccccc1NC(=O)c1cc2n(n1)C(C(F)(F)F)CC(c1ccc3c(c1)OCO3)N2 (stereo not given),85%,95% (inactive),85% (inactive),47.7% (inactive),73.3% (inactive),-13.8% (inactive),87.1%,73.3%,-4.03% (inactive),-3.33% (inactive)
Cc1oc2cc(O)ccc2c(=O)c1-c1cnn(-c2ccccc2)c1,93.5%,90% (inactive),93.5% (inactive),85% (inactive),96.5% (inactive),-1.5% (inactive),98%,96.5%,-5.13% (inactive),13.3% (inactive)
Cc1ccc(OC(=O)CCc2c(C)nc3ncnn3c2C)cc1,102%,96.5% (inactive),102% (inactive),95.9% (inactive),87.1% (inactive),5.46% (inactive),81.7%,87.1%,3.29% (inactive),-9.09% (inactive)
CCOC(=O)N1CCN(S(=O)(=O)c2ccc(OCC)c(C)c2)CC1,110%,88.5% (inactive),110% (inactive),88.9% (inactive),103% (inactive),17.6% (inactive),85.5%,103%,-1.95% (inactive),-3.17% (inactive)
CCn1c2ccccc2c2cc(NC(=O)CSc3nnc(C4CC4)n3Cc3ccco3)ccc21,104%,88% (inactive),104% (inactive),75.5% (inactive),79% (inactive),-16.2% (inactive),95.2%,79%,-6.45% (inactive),-3.17% (inactive)
Cc1ccccc1CN1CCNC1=O,114%,80% (inactive),114% (inactive),88.3% (inactive),90.8% (inactive),8.97% (inactive),81.9%,90.8%,-3.16% (inactive),6.61% (inactive)
Cc1cnc(NC(=O)CSc2nc3ccccc3c(=O)[nH]2)s1,89.5%,93.5% (inactive),89.5% (inactive),76.5% (inactive),93.3% (inactive),10.8% (inactive),82.5%,93.3%,-3.07% (inactive),-6.19% (inactive)
COC(C)(C)c1cc(C(C)(C)C)nc(N)n1,107%,109% (inactive),107% (inactive),86.2% (inactive),89.9% (inactive),-1.34% (inactive),91.2%,89.9%,-2.08% (inactive),-4.75% (inactive)
O=C1c2oc3ccccc3c(=O)c2C(c2ccccn2)N1Cc1ccccc1 (stereo not given),91.5%,110% (inactive),91.5% (inactive),95.6% (inactive),104% (inactive),9.52% (inactive),94.7%,104%,1.07% (inactive),-8.87% (inactive)
Cn1c(-c2ccccc2)c(CCO)c2ccccc21,97%,78.5% (inactive),97% (inactive),114% (inactive),94.7% (inactive),-2.71% (inactive),97.4%,94.7%,-0.79% (inactive),-2.9% (inactive)
CCc1nnc(NC(=O)CN2CCN(c3ccccc3OC)CC2)s1,99.5%,89% (inactive),99.5% (inactive),64.9% (inactive),50.7% (inactive),25.5% (inactive),25.2%,50.7%,-0.39% (inactive),-5.56% (inactive)
Cc1cc(C)n(-c2ccc(C(=O)Oc3ccc4c(c3)OCO4)cc2)n1,80%,83.5% (inactive),80% (inactive),92.3% (inactive),90.7% (inactive),2.71% (inactive),88%,90.7%,-4.13% (inactive),-1.11% (inactive)
N#CC1=C(N)SC(N)=C(C#N)C1c1ccc(C(F)(F)F)cc1,90%,104% (inactive),90% (inactive),56.3% (inactive),84.3% (inactive),-4.95% (inactive),89.3%,84.3%,5.58% (inactive),0.82% (inactive)
Cc1ccc(NC(=O)Cn2cccc2)cc1Cl,94%,85% (inactive),94% (inactive),98.5% (inactive),96.3% (inactive),17.9% (inactive),78.5%,96.3%,-5.95% (inactive),-3.67% (inactive)
CCOC(=O)c1cnc(-n2cc(C)cn2)nc1Nc1ccccc1OC,92.5%,94% (inactive),92.5% (inactive),80.8% (inactive),60.8% (inactive),-8.94% (inactive),69.8%,60.8%,-4.55% (inactive),-4.13% (inactive)
Cc1ccc(NC(=O)CSc2nnc(CNC(=O)c3c(F)cccc3Cl)o2)cc1,80%,98% (inactive),80% (inactive),98% (inactive),95.7% (inactive),-0.775% (inactive),96.5%,95.7%,-0.51% (inactive),-6.83% (inactive)
OCC#CCSc1nnc(-c2ccccc2Br)o1,118%,109% (inactive),118% (inactive),85.3% (inactive),86.2% (inactive),5.93% (inactive),80.2%,86.2%,0% (inactive),4.26% (inactive)
COc1ccccc1CN1CCCC(C(=O)N(C)Cc2ccccc2)C1 (stereo not given),70%,116% (inactive),70% (inactive),99.1% (inactive),81.1% (inactive),3.71% (inactive),77.4%,81.1%,-0.77% (inactive),5% (inactive)
Cc1ccc(CCNC(=O)C2CCN(S(=O)(=O)c3ccc4c(c3)CCC(=O)N4)CC2)cc1,98.5%,100% (inactive),98.5% (inactive),44.2% (inactive),79.9% (inactive),10.6% (inactive),69.3%,79.9%,-0.67% (inactive),-6.07% (inactive)
Cc1cccc(Nc2nc3c(c(=O)n(C)c(=O)n3C)n2Cc2ccccc2)c1,122%,87% (inactive),122% (inactive),93.2% (inactive),96.6% (inactive),-0.855% (inactive),97.5%,96.6%,-4.32% (inactive),2.86% (inactive)
COc1ccc(S(=O)(=O)N2CN(Cc3ccco3)c3nc4ccccc4nc32)cc1,101%,84.5% (inactive),101% (inactive),99.2% (inactive),102% (inactive),7.69% (inactive),94.2%,102%,1.82% (inactive),1.11% (inactive)
O=C(N1CCCCCC1)N1CCN(S(=O)(=O)N2CCCCC2)CC1,101%,91.5% (inactive),101% (inactive),99.5% (inactive),94% (inactive),-5.71% (inactive),99.7%,94%,-2.76% (inactive),-2.26% (inactive)
CCCc1c(O)nc(SCC(=O)NCCc2ccc(OC)c(OC)c2)[nH]c1=O,95%,93.5% (inactive),95% (inactive),84.6% (inactive),104% (inactive),-0.29% (inactive),104%,104%,-4.53% (inactive),-2.26% (inactive)
CCOC(=O)c1cc(-c2ccco2)nc2c1c(C)nn2CCC#N,96%,101% (inactive),96% (inactive),98% (inactive),68.3% (inactive),-16.2% (inactive),84.5%,68.3%,4.05% (inactive),3.97% (inactive)
Cc1nc2ccc(S(=O)(=O)NCC(=O)O)cc2s1,102%,100% (inactive),102% (inactive),110% (inactive),107% (inactive),5.9% (inactive),101%,107%,-1.84% (inactive),-6.19% (inactive)
O=C(O)CCCC(=O)Nc1nc(-c2ccc(F)cc2)cs1,97.5%,75.5% (inactive),97.5% (inactive),83.3% (inactive),96.5% (inactive),4.08% (inactive),92.4%,96.5%,-3.95% (inactive),-4.5% (inactive)
COc1ccc(-n2ccnc2SCC(=O)NCc2ccc3c(c2)OCO3)cc1,128%,89.5% (inactive),128% (inactive),95.3% (inactive),87.2% (inactive),-5.35% (inactive),92.6%,87.2%,-2.73% (inactive),-1.9% (inactive)
O=C(CSc1nnc(-c2ccncc2)n1-c1ccc(F)cc1)NC(=O)NCc1ccco1,132%,89% (inactive),132% (inactive),89.1% (inactive),86% (inactive),-1.76% (inactive),87.8%,86%,-7.4% (inactive),-3.97% (inactive)
CCC(C)NC(=O)c1ccccc1NC(=O)C(C)N(c1ccccc1)S(C)(=O)=O (stereo not given),93%,102% (inactive),93% (inactive),89.5% (inactive),94.5% (inactive),-7.6% (inactive),102%,94.5%,-4.19% (inactive),5.57% (inactive)
